Experiments:
Type in all cases: cell-based
Jurkat cells [1] = experiment: MTT assay of Jurkat cells with 4 in the presence of inhibitors; conditions: 4 (25 μM), 1 h; BAPTA/AM 20 μM
In short: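 Jurkat cells (1.0 × 10^5 cells/mL) in 10% FBS RPMI 1640 were preincubated with inhibitor for 30 min at 37 °C under 5% CO2, then given test compound (25 μM) for 1 h. After a further 4 h at 37 °C, 0.5% MTT in PBS was added. Formazan was dissolved overnight in 10% SDS/0.01 N HCl and absorbance read at 570 nm.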

[2] = system: mitochondrial membrane potential (ΔΨm) of Jurkat cells; experiment: Measurement of mitochondrial membrane potential; conditions: 4 25 μM; CCCP 40 μM; DilC1(5) 500 nM
In short: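 Jurkat cells (2.0 × 10^5) in 10% FBS RPMI 1640 were preincubated with or without CCCP (40 μM) for 30 min at 37 °C under 5% CO2, then exposed to test compound (25 μM) for 1 h. ΔΨm was probed with DilC1(5) (500 nM). Confocal imaging recorded bright field, DilC1(5) emission and compound emission.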

[3] = system: intracellular Ca^2+ in Jurkat cells; experiment: Flow cytometry analysis of Jurkat cells stained with Rhod-2 or Rhod-4; conditions: celastrol, Figure S7
Jurkat cells [4] = experiment: Methylene blue staining and TEM of Jurkat cells; conditions: 4 25 μM 1 h; celastrol 1 μM 24 h
In short: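 Jurkat cells (3.0 × 10^6) received test compound (25 μM, 1 h, 37 °C) or celastrol (1 μM, 24 h). Cells were pelleted, washed in ice-cold PBS/0.1% NaN3/0.5% FBS and prefixed in 2.5% glutaraldehyde (4 °C, 40 min). Postfixing used 1% OsO4 (4 °C, 30 min), then agarose embedding and ethanol dehydration. Cells were resin-embedded (60 °C, 3 days) and cut into 150 nm sections for methylene blue light microscopy and TEM.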

[5] = system: Jurkat cells (T-lymphocyte leukemia); experiment: MTT assay of Jurkat cells
In short: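 Jurkat cells (2.0 × 10^5 cells/mL) were exposed to test compound ([…]) in 10% FBS/RPMI 1640 for 24 h at 37 °C under 5% CO2. After adding 0.5% MTT in PBS and incubating 4 h at 37 °C, formazan was dissolved overnight in 10% SDS/0.01 N HCl. Absorbance was read at 570 nm.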

Oc1c2ccccc2c2c3c(cccc13)N=N2 [SP600125]
Inhibition of cell death induced by 4 (MTT, microscopy) (Jurkat cells [1]): negligible inhibition

N#CC(C#N)=NNc1cccc(Cl)c1 [CCCP, Carbonyl cyanide 3-chlorophenylhydrazone]
Mitochondrial membrane potential (ΔΨm), emission of DilC1(5) [2]: decrease in ΔΨm was also observed

CC1=C(O)C(=O)C=C2C1=CC=C1[C@@]2(C)CC[C@@]2(C)[C@@H]3C[C@](C)(C(=O)O)CC[C@]3(C)CC[C@]12C [celastrol]
Change in mitochondrial Ca2+ concentration (Rhod-2) [3]: small change | Cytoplasmic vacuolization, TEM (Jurkat cells [4]): vacuolization | Cytoplasmic vacuolization, methylene blue staining (Jurkat cells [4]): same intracellular morphological changes

CN1CCN(CCCN2c3ccccc3Sc3ccc(C(F)(F)F)cc32)CC1 [TFP, trifluoperazine]
EC50 ([5]; Homo sapiens, Jurkat, read-out: EC50, cell death of Jurkat cells): ~50 µM | Cooperative effects with 4 on cell death of Jurkat cells ([5]; TFP with 4 (25 μM), data not shown): negligible

CC(=O)OCOC(=O)CN(CC(=O)OCOC(C)=O)c1ccccc1OCCOc1ccccc1N(CC(=O)OCOC(C)=O)CC(=O)OCOC(C)=O [BAPTA/AM, tetrakis(acetoxymethyl)-1,2-bis(2-aminophenoxy)ethane-N,N,N′,N′-tetraacetate]
Inhibition of cell death induced by 4 (MTT, microscopy) (Jurkat cells [1]): negligibly inhibits

N#CC(=C(/N)Sc1ccccc1N)/C(C#N)=C(/N)Sc1ccccc1N [U0126]
Inhibition of cell death induced by 4 (MTT, microscopy) (Jurkat cells [1]): negligible inhibition

O=C(Nc1ccc2[nH]nc(-c3ccncc3)c2c1)[C@@H]1CCN(CC(=O)N2CCN(c3ccc(-c4ncccn4)cc3)CC2)C1 [SCH772984]
Inhibition of cell death induced by 4 (MTT, microscopy) (Jurkat cells [1]): negligible inhibition

— publication PMC7114882 (ACS Omega, 2020)
